One experiment has as its system A549. Put plainly: Cytotoxicity against human A549 cells by MTT assay. It counts as functional, cell-based. Put shortly:
(§1)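 Growth inhibition in 96-well plates, read by cell-mediated reduction of tetrazolium (MTT) to insoluble formazan, with doxorubicin as standard. Cell lines are A549 (alveolar adenocarcinoma, CCL-185), HeLa (cervical, CCL-2), MDA-MB-231 (breast, HTB26), MCF7 (breast, HTB22) and normal embryonic kidney HEK293. IC50 taken from plotted absorbance data, given as mean ± SD of three independent determinations.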
(In general: Tetrazolium dyes change colour on reduction, which living cells bring about.)

The subject of a further experiment is MDA-MB-231. Kind of experiment: Cytotoxicity against human MDA-MB-231 cells by MTT assay. In kind it is functional, cell-based. Put shortly:
as §1

The subject of the next experiment is MCF7. Kind of experiment: Cytotoxicity against human MCF7 cells by MTT assay. In kind it is functional, cell-based. Put shortly: as §1
A further experiment concerns HeLa. Put plainly: Cytotoxicity against human HeLa cells by MTT assay. It counts as functional, cell-based. Put shortly:
as §1

For the next experiment, the system named is HEK293. Put plainly: Cytotoxicity against HEK293 cells by MTT assay. In kind it is cell-based. The conditions noted are these: Homo sapiens. Put shortly: as §1

With `O=C(CN1C(=O)CSC1=O)c1ccccc1`, the half-maximal inhibitory concentration (IC50) in the experiment on A549 was 14.1 µM; with MDA-MB-231, over 100 µM; in the experiment with MCF7 it was over 100 µM; in the experiment on HeLa, over 100 µM; with HEK293 it was over 100 µM.

Take `O=C(CN1C(=O)S/C(=C\C2=C(Cl)c3ccccc3CCC2)C1=O)c1ccccc1`: the IC50 in the experiment on A549 is 4.89 µM; in the experiment with MDA-MB-231, 13.3 µM; in the experiment with MCF7 it was 5.31 µM; in the experiment on HeLa it was 2.98 µM; with HEK293, over 100 µM.

Turning to `Cc1ccc(C(=O)CN2C(=O)S/C(=C\C3=C(Cl)c4ccccc4CCC3)C2=O)cc1`, the concentration for half-maximal inhibition (IC50) in the experiment with A549 was over 100 µM; with MDA-MB-231 it was 5.84 µM; with MCF7 it was over 100 µM; in the experiment on HeLa, 7.89 µM; in the experiment with HEK293 it was over 100 µM.

`COc1ccc(C(=O)CN2C(=O)S/C(=C\C3=C(Cl)c4ccccc4CCC3)C2=O)cc1`: the half-inhibitory concentration (IC50) with A549 is 5.44 µM; in the experiment with MDA-MB-231, over 100 µM; in the experiment with MCF7 it was 8.95 µM; in the experiment on HeLa it was over 100 µM; with HEK293, over 100 µM.

Regarding `O=C(CN1C(=O)S/C(=C\C2=C(Cl)c3ccccc3CCC2)C1=O)c1ccc(Cl)cc1`, the half-inhibitory concentration (IC50) in the experiment with A549, with MDA-MB-231, in the experiment on MCF7, in the experiment on HeLa and in the experiment with HEK293 was over 100 µM throughout.

Take `O=C(CN1C(=O)S/C(=C\C2=C(Cl)c3ccccc3CCC2)C1=O)c1ccc(Br)cc1`: the IC50 in the experiment with A549 was 5.75 µM; in the experiment on MDA-MB-231 it was over 100 µM; with MCF7, 51.7 µM; in the experiment on HeLa it was over 100 µM; in the experiment with HEK293 it was over 100 µM.

In the case of `Cc1cc2c(cc1C)C(Cl)=C(/C=C1\SC(=O)N(CC(=O)c3ccccc3)C1=O)CCC2`, the IC50 was over 100 µM in the experiment on A549; over 100 µM with MDA-MB-231; over 100 µM in the experiment on MCF7; 7.89 µM in the experiment with HeLa; over 100 µM in the experiment with HEK293.

Consider `Cc1ccc(C(=O)CN2C(=O)S/C(=C\C3=C(Cl)c4cc(C)c(C)cc4CCC3)C2=O)cc1`, for which the concentration for half-maximal inhibition (IC50) in the experiment with A549 was over 100 µM; in the experiment with MDA-MB-231, 13.4 µM; with MCF7, 1.91 µM; in the experiment on HeLa it was over 100 µM; with HEK293, over 100 µM.

Consider `COc1ccc(C(=O)CN2C(=O)S/C(=C\C3=C(Cl)c4cc(C)c(C)cc4CCC3)C2=O)cc1`, for which the IC50 with A549 is over 100 µM; with MDA-MB-231, 7.89 µM; in the experiment on MCF7, over 100 µM; with HeLa it was 17.9 µM; in the experiment on HEK293 it was over 100 µM.

With `Cc1cc2c(cc1C)C(Cl)=C(/C=C1\SC(=O)N(CC(=O)c3ccc(Cl)cc3)C1=O)CCC2`, the IC50 with A549 was 3.49 µM; in the experiment with MDA-MB-231, over 100 µM; in the experiment on MCF7, 9.85 µM; in the experiment on HeLa, over 100 µM; in the experiment with HEK293, over 100 µM.

Turning to `Cc1cc2c(cc1C)C(Cl)=C(/C=C1\SC(=O)N(CC(=O)c3ccc(Br)cc3)C1=O)CCC2`, the IC50 with A549 is 9.69 µM; with MDA-MB-231 it was over 100 µM; in the experiment with MCF7, 36.8 µM; in the experiment with HeLa, over 100 µM; with HEK293, over 100 µM.

`Cc1ccc(C(=O)CN2C(=O)CSC2=O)cc1`: the half-maximal inhibitory concentration (IC50) in the experiment with A549 was 17 µM; in the experiment with MDA-MB-231, over 100 µM; with MCF7, over 100 µM; in the experiment with HeLa, over 100 µM; in the experiment with HEK293, over 100 µM.

Take `COc1ccc(C(=O)CN2C(=O)CSC2=O)cc1`: the IC50 with A549, in the experiment with MDA-MB-231, with MCF7, with HeLa and with HEK293 was over 100 µM in each case.

As to `O=C(CN1C(=O)CSC1=O)c1ccc(Cl)cc1`, the half-maximal inhibitory concentration (IC50) is over 100 µM in the experiment on A549; over 100 µM with MDA-MB-231; over 100 µM in the experiment with MCF7; over 100 µM in the experiment on HeLa; 14 µM with HEK293.

As for `O=C(CN1C(=O)CSC1=O)c1ccc(Br)cc1`, the IC50 with A549 is 22.7 µM; in the experiment on MDA-MB-231, over 100 µM; in the experiment with MCF7, over 100 µM; in the experiment with HeLa it was over 100 µM; in the experiment with HEK293, over 100 µM.

Take `O=C1NC(=O)/C(=C/C2=C(Cl)c3ccccc3CCC2)S1`: the half-maximal inhibitory concentration (IC50) in the experiment with A549, in the experiment with MDA-MB-231, with MCF7, in the experiment with HeLa and with HEK293 was over 100 µM each time.

Take `Cc1cc2c(cc1C)C(Cl)=C(/C=C1\SC(=O)NC1=O)CCC2`: the half-maximal inhibitory concentration (IC50) in the experiment with A549 was 5.39 µM; with MDA-MB-231 it was 5.79 µM; in the experiment on MCF7, over 100 µM; with HeLa, 5.89 µM; in the experiment on HEK293, over 100 µM.

In turn, `COc1cccc2c1C(=O)c1c(O)c3c(c(O)c1C2=O)C[C@@](O)(C(=O)CO)C[C@@H]3O[C@H]1C[C@H](N)[C@H](O)[C@H](C)O1` [DOXORUBICIN] returned an IC50 with HEK293 of over 100 µM.

What is called IC50 is the concentration that gives 50% inhibition.

These data come from ChEMBL document CHEMBL3098029, “Studies on the synthetic and structural aspects of benzosuberones bearing 2, 4-thiazolidenone moiety as potential anti-cancer agents” (Eur J Med Chem, 2014).
